Reference: BindingDB's records for doi:10.1021/acs.jmedchem.5b00162 (University of Montreal, 2015)

Legend:
Urotensin-2 receptor [1] = target: T1, Urotensin-2 receptor (Rattus norvegicus, UniProt P49684); experiment: Modulation of urotensin-2 receptor in Sprague-Dawley rat thoracic aortic ring assessed as urotensin-2 related peptide pEC50 for induction of aortic ring contraction at 10 uM preincubated for 15 mins followed by urotensin-2 related peptide addition (Rvb = 7.89 +/- 0.08 no unit)
T1 sequence (P49684 whole entry): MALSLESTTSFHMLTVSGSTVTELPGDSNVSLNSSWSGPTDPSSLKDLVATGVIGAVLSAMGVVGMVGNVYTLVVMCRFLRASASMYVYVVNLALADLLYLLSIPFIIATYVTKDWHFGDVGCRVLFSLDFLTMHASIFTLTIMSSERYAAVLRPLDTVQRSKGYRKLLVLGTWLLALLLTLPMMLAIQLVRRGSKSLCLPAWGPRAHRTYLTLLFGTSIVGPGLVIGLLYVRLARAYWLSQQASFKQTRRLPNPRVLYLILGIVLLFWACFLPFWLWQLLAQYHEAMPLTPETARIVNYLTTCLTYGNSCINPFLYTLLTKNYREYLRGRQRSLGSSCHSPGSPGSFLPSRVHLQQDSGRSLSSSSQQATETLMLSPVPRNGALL

Urotensin-2 receptor [2] = target: T1, Urotensin-2 receptor; experiment: Modulation of urotensin-2 receptor in Sprague-Dawley rat thoracic aortic ring assessed as human urotensin-2 EC50 for induction of aortic ring contraction at 10 uM preincubated for 15 mins followed by human urotensin-2 addition (Rvb = 1.9 nM)
Method in brief: (§1)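 Thoracic aortic rings from adult male Sprague-Dawley rats (250–300 g, killed by CO2). Rings were exposed to test compound for 15 min, then cumulative hUII concentration-response curves were run (10-10–3.10-6 M). Contraction is expressed as % of the 40 mM KCl response, with KCl given at the start and end. EC50/pEC50/Emax come from a variable-slope sigmoidal fit. At least triplicate.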

Urotensin-2 receptor [3] = target: T1, Urotensin-2 receptor; experiment: Modulation of urotensin-2 receptor in Sprague-Dawley rat thoracic aortic ring assessed as urotensin-2 related peptide EC50 for induction of aortic ring contraction at 10 uM preincubated for 15 mins followed by urotensin-2 related peptide addition (Rvb = 13 nM)
Urotensin-2 receptor [4] = target: T1, Urotensin-2 receptor; experiment: Modulation of urotensin-2 receptor in Sprague-Dawley rat thoracic aortic ring assessed as human urotensin-2 pEC50 for induction of aortic ring contraction at 10 uM preincubated for 15 mins followed by human urotensin-2 addition (Rvb = 8.71 +/- 0.08 no unit); method in brief: as §1
[5] = Modulation of urotensin-2 receptor in Sprague-Dawley rat thoracic aortic ring assessed as human urotensin-2 EC50 for induction of aortic ring contraction at 15 uM preincubated for 15 mins followed by human urotensin-2 addition (Rvb = 1.9 nM)
[6] = Modulation of urotensin-2 receptor in Sprague-Dawley rat thoracic aortic ring assessed as human urotensin-2 pEC50 for induction of aortic ring contraction at 15 uM preincubated for 15 mins followed by human urotensin-2 addition (Rvb = 8.71 +/- 0.08 no unit)
[7] = Modulation of urotensin-2 receptor in Sprague-Dawley rat thoracic aortic ring assessed as urotensin-2 related peptide EC50 for induction of aortic ring contraction at 15 uM preincubated for 15 mins followed by urotensin-2 related peptide addition (Rvb = 13 nM)
[8] = Modulation of urotensin-2 receptor in Sprague-Dawley rat thoracic aortic ring assessed as urotensin-2 related peptide pEC50 for induction of aortic ring contraction at 15 uM preincubated for 15 mins followed by urotensin-2 related peptide addition (Rvb = 7.89 +/- 0.08 no unit)
[9] = Modulation of urotensin-2 receptor in Sprague-Dawley rat thoracic aortic ring assessed as human urotensin-2 EC50 for induction of aortic ring contraction at 8 uM preincubated for 15 mins followed by human urotensin-2 addition (Rvb = 1.9 nM)
[10] = Modulation of urotensin-2 receptor in Sprague-Dawley rat thoracic aortic ring assessed as human urotensin-2 pEC50 for induction of aortic ring contraction at 8 uM preincubated for 15 mins followed by human urotensin-2 addition (Rvb = 8.71 +/- 0.08 no unit)
[11] = Modulation of urotensin-2 receptor in Sprague-Dawley rat thoracic aortic ring assessed as urotensin-2 related peptide EC50 for induction of aortic ring contraction at 8 uM preincubated for 15 mins followed by urotensin-2 related peptide addition (Rvb = 13 nM)
[12] = Modulation of urotensin-2 receptor in Sprague-Dawley rat thoracic aortic ring assessed as urotensin-2 related peptide pEC50 for induction of aortic ring contraction at 8 uM preincubated for 15 mins followed by urotensin-2 related peptide addition (Rvb = 7.89 +/- 0.08 no unit)
Urotensin-2 receptor [13] = target: T1, Urotensin-2 receptor; experiment: Modulation of urotensin-2 receptor in Sprague-Dawley rat thoracic aortic ring assessed as urotensin-2 related peptide pEC50 for induction of aortic ring contraction at 11 uM preincubated for 15 mins followed by urotensin-2 related peptide addition (Rvb = 7.89 +/- 0.08 no unit)
Urotensin-2 receptor [14] = target: T1, Urotensin-2 receptor; experiment: Modulation of urotensin-2 receptor in Sprague-Dawley rat thoracic aortic ring assessed as human urotensin-2 EC50 for induction of aortic ring contraction at 11 uM preincubated for 15 mins followed by human urotensin-2 addition (Rvb = 1.9 nM)
Urotensin-2 receptor [15] = target: T1, Urotensin-2 receptor; experiment: Modulation of urotensin-2 receptor in Sprague-Dawley rat thoracic aortic ring assessed as human urotensin-2 pEC50 for induction of aortic ring contraction at 11 uM preincubated for 15 mins followed by human urotensin-2 addition (Rvb = 8.71 +/- 0.08 no unit)
Urotensin-2 receptor [16] = target: T1, Urotensin-2 receptor; experiment: Modulation of urotensin-2 receptor in Sprague-Dawley rat thoracic aortic ring assessed as urotensin-2 related peptide EC50 for induction of aortic ring contraction at 11 uM preincubated for 15 mins followed by urotensin-2 related peptide addition (Rvb = 13 nM)
Urotensin-2 receptor [17] = target: T1, Urotensin-2 receptor; experiment: Modulation of urotensin-2 receptor in Sprague-Dawley rat thoracic aortic ring assessed as urotensin-2 related peptide pEC50 for induction of aortic ring contraction at 14 uM preincubated for 15 mins followed by urotensin-2 related peptide addition (Rvb = 7.89 +/- 0.08 no unit)
Urotensin-2 receptor [18] = target: T1, Urotensin-2 receptor; experiment: Modulation of urotensin-2 receptor in Sprague-Dawley rat thoracic aortic ring assessed as human urotensin-2 EC50 for induction of aortic ring contraction at 14 uM preincubated for 15 mins followed by human urotensin-2 addition (Rvb = 1.9 nM)
Urotensin-2 receptor [19] = target: T1, Urotensin-2 receptor; experiment: Modulation of urotensin-2 receptor in Sprague-Dawley rat thoracic aortic ring assessed as human urotensin-2 pEC50 for induction of aortic ring contraction at 14 uM preincubated for 15 mins followed by human urotensin-2 addition (Rvb = 8.71 +/- 0.08 no unit)
Urotensin-2 receptor [20] = target: T1, Urotensin-2 receptor; experiment: Modulation of urotensin-2 receptor in Sprague-Dawley rat thoracic aortic ring assessed as urotensin-2 related peptide EC50 for induction of aortic ring contraction at 14 uM preincubated for 15 mins followed by urotensin-2 related peptide addition (Rvb = 13 nM)
Urotensin-2 receptor [21] = target: T1, Urotensin-2 receptor; experiment: Modulation of urotensin-2 receptor in Sprague-Dawley rat thoracic aortic ring assessed as human urotensin-2 EC50 for induction of aortic ring contraction at 4 uM preincubated for 15 mins followed by human urotensin-2 addition (Rvb = 1.9 nM)
Urotensin-2 receptor [22] = target: T1, Urotensin-2 receptor; experiment: Modulation of urotensin-2 receptor in Sprague-Dawley rat thoracic aortic ring assessed as human urotensin-2 EC50 for induction of aortic ring contraction at 1 uM preincubated for 15 mins followed by human urotensin-2 addition (Rvb = 1.9 nM)
Urotensin-2 receptor [23] = target: T1, Urotensin-2 receptor; experiment: Modulation of urotensin-2 receptor in Sprague-Dawley rat thoracic aortic ring assessed as human urotensin-2 pEC50 for induction of aortic ring contraction at 4 uM preincubated for 15 mins followed by human urotensin-2 addition (Rvb = 8.71 +/- 0.08 no unit)
Urotensin-2 receptor [24] = target: T1, Urotensin-2 receptor; experiment: Modulation of urotensin-2 receptor in Sprague-Dawley rat thoracic aortic ring assessed as human urotensin-2 pEC50 for induction of aortic ring contraction at 1 uM preincubated for 15 mins followed by human urotensin-2 addition (Rvb = 8.71 +/- 0.08 no unit)

| SMILES | EC50 (Urotensin-2 receptor [1]) | EC50 (Urotensin-2 receptor [2]) | EC50 (Urotensin-2 receptor [3]) | EC50 (Urotensin-2 receptor [4]) | further results |
| --- | --- | --- | --- | --- | --- |
| NCCC[C@@H]1N[C@H](c2cccc3ccccc23)c2[nH]c(C(=O)O)cc2N(CCc2ccc(O)cc2)C1=O | 4.6 nM | 5.7 nM | 4.5 nM | 5.6 nM | – |
| NCCCC[C@@H]1N[C@@H](c2ccc3ccccc3c2)c2[nH]c(C(=O)O)cc2N(CCc2ccc(O)cc2)C1=O | 8.7 nM | 1.5 nM | 8.7 nM | 1.5 nM | – |
| NCCCC[C@@H]1N[C@H](c2ccc3ccccc3c2)c2[nH]c(C(=O)O)cc2N(CCc2ccc(O)cc2)C1=O | 8.3 nM | 5 nM | 8.2 nM | 4.9 nM | – |
| NCCCC[C@@H]1N=C(c2ccc(-c3ccccc3)cc2)c2[nH]c(C(=O)O)cc2N(CCc2ccc(O)cc2)C1=O | – | – | – | – | EC50 [5]: 6.6 nM; EC50 [6]: 6.5 nM; EC50 [7]: 12 nM; EC50 [8]: 12 nM |
| NCCCC[C@@H]1N=C(c2cccc3ccccc23)c2[nH]c(C(=O)O)cc2N(CCc2ccc(O)cc2)C1=O | – | – | – | – | EC50 [9]: 7.8 nM; EC50 [10]: 7.8 nM; EC50 [11]: 5.3 nM; EC50 [12]: 5.4 nM |
| NCCC[C@@H]1N[C@H](c2ccc(-c3ccccc3)cc2)c2[nH]c(C(=O)O)cc2N(CCc2ccc(O)cc2)C1=O | – | – | – | – | EC50 (Urotensin-2 receptor [13]): 8.1 nM; EC50 (Urotensin-2 receptor [14]): 4.3 nM; EC50 (Urotensin-2 receptor [15]): 4.3 nM; EC50 (Urotensin-2 receptor [16]): 8.1 nM |
| NCCCC[C@@H]1N[C@@H](c2ccc(-c3ccccc3)cc2)c2[nH]c(C(=O)O)cc2N(CCc2ccc(O)cc2)C1=O | – | – | – | – | EC50 (Urotensin-2 receptor [17]): 10 nM; EC50 (Urotensin-2 receptor [18]): 8.8 nM; EC50 (Urotensin-2 receptor [19]): 8.7 nM; EC50 (Urotensin-2 receptor [20]): 10 nM |
| NCCCC[C@@H]1N[C@H](c2ccc(-c3ccccc3)cc2)c2[nH]c(C(=O)O)cc2N(CCc2ccc(O)cc2)C1=O | – | – | – | – | EC50 (Urotensin-2 receptor [17]): 19 nM; EC50 (Urotensin-2 receptor [21]): 3.5 nM; EC50 (Urotensin-2 receptor [22]): 4.5 nM; EC50 (Urotensin-2 receptor [23]): 3.5 nM; EC50 (Urotensin-2 receptor [24]): 4.5 nM; EC50 (Urotensin-2 receptor [20]): 19 nM |
| NCCC[C@@H]1N[C@@H](c2cccc3ccccc23)c2[nH]c(C(=O)O)cc2N(CCc2ccc(O)cc2)C1=O | 3.6 nM | 4.8 nM | 3.7 nM | 4.8 nM | – |
| NCCCC[C@@H]1N=C(c2ccc3ccccc3c2)c2[nH]c(C(=O)O)cc2N(CCc2ccc(O)cc2)C1=O | 21 nM | 4 nM | 21 nM | 4.7 nM | – |
| NCCC[C@@H]1N=C(c2ccc3ccccc3c2)c2[nH]c(C(=O)O)cc2N(CCc2ccc(O)cc2)C1=O | 6.8 nM | 9.5 nM | 6.8 nM | 9.3 nM | – |
| NCCC[C@@H]1N=C(c2cccc3ccccc23)c2[nH]c(C(=O)O)cc2N(CCc2ccc(O)cc2)C1=O | 12 nM | 2.7 nM | 12 nM | 2.6 nM | – |
| NCCC[C@@H]1N=C(c2ccc(-c3ccccc3)cc2)c2[nH]c(C(=O)O)cc2N(CCc2ccc(O)cc2)C1=O | 23 nM | 12 nM | 23 nM | 12 nM | – |
